In ChEMBL document CHEMBL4765393, “Discovery of novel small molecule inhibitors of S100P with in vitro anti-metastatic effects on pancreatic cancer cells” (Eur J Med Chem, 2020):
The source made the active and inactive calls. The calls are words filed in the database; no cut-off is given here.

Tests used:
[1] = system: BXPC-3; test: Cytotoxicity against S100P expressing human BXPC-3 cells assessed as reduction in cell viability at 10 uM measured after 24 hrs by MTS assay; type: functional, cell-based
Method in brief: (§1)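 1 × 10^5 BxPC-3 (RPMI-1640) or Panc-1 (DMEM high glucose) cells, in medium with 10% FBS, were allowed to adhere for 24 h, then given 10 μM compound. MTS absorbance was read at 492 nm every 24 h. Background was subtracted and values normalized to untreated cells. n = 3 separate experiments.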

[2] = system: PANC-1; test: Cytotoxicity against human PANC-1 cells assessed as reduction in cell viability at 10 uM measured after 24 hrs by MTS assay; type: functional, cell-based; method in brief: as §1
[3] = system: BXPC-3; test: Cytotoxicity against S100P expressing human BXPC-3 cells assessed as LDH release at 10 uM measured after 24 hrs by LDH assay; type: functional, cell-based
Method in brief: (§2)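 1 × 10^5 BxPC-3 (RPMI-1640) or Panc-1 (DMEM high glucose) cells were allowed to adhere for 24 h, then given 10 μM compound. Membrane integrity was measured by LDH release (CytoTox-ONE) every 24 h for up to 3 days, with background OD subtracted.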

[4] = system: PANC-1; test: Cytotoxicity against human PANC-1 cells assessed as LDH release at 10 uM measured after 24 hrs by LDH assay; type: functional, cell-based; method in brief: as §2
[5] = system: BXPC-3; test: Antiinvasive activity in S100P expressing human BXPC-3 cells assessed as inhibition of cell invasion at 10 uM incubated for 48 hrs by transwell invasion assay; type: functional, cell-based
Method in brief: (§3)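 Matrigel-coated Transwell (PET membrane, 8 μm pores). BxPC-3 (RPMI-1640) or Panc-1 (DMEM) cells were seeded at 2 × 10^5 cells/mL in serum-free medium in the upper chamber, with 10% FBS below as chemoattractant. Cells were given 10 μM compound (0.1% DMSO final) for 48 h at 37 °C, 5% CO2. Invaded cells were Diff-Quik stained and counted in five ×100 fields. Three independent experiments.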

[6] = system: PANC-1; test: Antiinvasive activity in human PANC-1 cells assessed as inhibition of cell invasion at 10 uM incubated for 48 hrs by transwell invasion assay; type: functional, cell-based; method in brief: as §3
[7] = species on record: Homo sapiens; test: Inhibition of human recombinant S100P/RAGE interaction incubated for 1 hr and measured by ELISA based binding assay
Method in brief: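 His-tagged human S100P, expressed in E. coli BL21 and Ni-NTA purified, was coated at 2 μM in PBS pH 7.4 with 1 mM CaCl2, 10 μM ZnCl2 and 0.5 mM MgCl2 overnight at 37 °C, then blocked with 1% BSA for 2 h. Wells got increasing compound concentrations in triplicate, then human RAGE-Fc for 1 h at 37 °C, anti-human HRP for 1 h, and TMB for 20 min. Read at 450 nm, normalized to S100P+RAGE-Fc; IC50 estimated.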

[8] = Aqueous solubility of the compound in 1% DMSO; type: physicochemical; conditions: buffer
[9] = Aqueous solubility of the compound in 0.1% DMSO; type: physicochemical; conditions: buffer
[10] = system: PANC-1; test: Antiinvasive activity in human PANC-1 cells assessed as inhibition of cell invasion at 100 to 200 uM incubated for 48 hrs by transwell invasion assay; conditions: dose 100-200 µM
[11] = system: BXPC-3; test: Antiinvasive activity in S100P expressing human BXPC-3 cells assessed as inhibition of cell invasion at 100 to 200 uM incubated for 48 hrs by transwell invasion assay; conditions: dose 100-200 µM

Compound | Activity [1] | Activity [2] | Activity [3] | Activity [4] | Activity [5] | Activity [6] | INH [7] [nM] | solubility [8] | solubility [9] | Activity [10] | Activity [11]
O=C(Cc1cc(O)n[nH]1)N/N=C/c1c(Cl)cccc1Cl | inactive | inactive | inactive | inactive | Active | inactive |  |  |  |  | 
N#CCCn1cc(C(=O)Nc2ccc(C(=O)O)cc2)c(-c2ccccc2)n1 | inactive | inactive | inactive | inactive | Active | inactive |  |  |  |  | 
O=C1C2C3c4ccccc4C(c4ccccc43)C2C(=O)N1c1ccc(F)cc1 (centres undefined) | inactive | inactive | inactive | inactive | Active | inactive | 10 | Soluble | Soluble |  | 
COc1ccc(/C=C2/C(=O)NC(=O)N(c3ccc(Cl)c(Cl)c3)C2=O)cc1C(=O)O | inactive | inactive | inactive | inactive | Active | inactive |  |  |  |  | 
Cc1ccc(-c2ccc(=O)n(CC(=O)Nc3ccc(-n4cnnn4)cc3)n2)cc1 | inactive | inactive | inactive | inactive | Active | inactive |  |  |  |  | 
O=C(O)c1cc(=O)c2c(OCC(O)COc3cccc4oc(C(=O)O)cc(=O)c34)cccc2o1 | inactive | inactive | inactive | inactive | inactive | inactive |  |  |  | Active | Active
O=C1C2C3c4ccccc4C([N+](=O)[O-])(c4ccccc43)C2C(=O)N1c1cccc(F)c1 (centres undefined) | inactive | inactive | inactive | inactive | Active | inactive | 100 | Soluble | Soluble |  | 
O=C(O)c1ccc(N2C(=O)C3C4c5ccccc5C([N+](=O)[O-])(c5ccccc54)C3C2=O)cc1 (centres undefined) | inactive | inactive | inactive | inactive | Active | inactive | < 10 | Soluble | Soluble |  | 
O=C1C2C3c4ccccc4C(c4ccccc43)C2C(=O)N1c1cccc(F)c1 (centres undefined) | inactive | inactive | inactive | inactive | Active | inactive | 10 | Soluble | Soluble |  | 
O=C(O)c1cccc(N2C(=O)C3C4c5ccccc5C([N+](=O)[O-])(c5ccccc54)C3C2=O)c1 (centres undefined) | inactive | inactive | inactive | inactive | Active | inactive | 10 |  |  |  | 
O=C1C2C3c4ccccc4C(c4ccccc43)C2C(=O)N1c1ccccc1 (centres undefined) | inactive | inactive | inactive | inactive | Active | inactive | 10 | Soluble | Soluble |  | 
